The values below come from ChEMBL document CHEMBL1122554, “Synthesis and antitumor activity of tropolone derivatives” (1984).

SMILES strings stand for the structures. ≈ marks a conversion by molar mass, not a printed value.

Assay type in all cases: functional
Assay [1] has as its system Mus musculus. Briefly: In vivo antitumor activity was measured in mice (P388 leukemia) at dose 100 mg/kg after intraperitoneal administration. An outline of the steps:
(§1)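 Groups of six CDF1 mice were inoculated ip with 10⁶ P388 leukemia cells. Ip drug dosing began 24 h later, given once daily for 1 and 5 days. %T/C = median survival time of the treated group ÷ median survival time of the tumor control group × 100.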

Another assay has as its system KB. Nature of the assay: In vitro inhibitory activity against growth of KB cells derived from human epidermoid carcinoma of the mouth. The settings on record: for IC50: Homo sapiens, KB, read-out: ID50 (the source's name). An outline of the steps: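 KB human epidermoid carcinoma cells grown at 37 °C in 5% CO2–95% air and seeded at 2100 cells/cm². After 24 h the medium was changed and graded drug (0.3–100 µg/mL) added, two dishes per concentration. After 48 h of exposure, cells were trypsinized and counted by Coulter counter. IC50 was read from a plot of log concentration vs. growth rate (% of control).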

The test system of assay [2] is Mus musculus. Nature of the assay: In vivo antitumor activity was measured in mice (P388 leukemia) at dose 400 mg/kg after intraperitoneal administration. The method in brief:
as §1

Assay [3] has as its system Mus musculus. Briefly: In vivo antitumor activity was measured in mice (P388 leukemia) at dose 200 mg/kg after intraperitoneal administration. An outline of the steps: as §1
Assay [4] concerns Mus musculus. Nature of the assay: In vivo antitumor activity was measured in mice (P388 leukemia) at dose 50 mg/kg after intraperitoneal administration. An outline of the steps:
as §1

For assay [5], the system named is Mus musculus. Nature of the assay: In vivo antitumor activity was measured in mice (P388 leukemia) at dose 5 mg/kg after intraperitoneal administration. The method in brief: as §1
The subject of assay [6] is Mus musculus. Briefly: In vivo antitumor activity was measured in mice (P388 leukemia) at dose 2.5 mg/kg after intraperitoneal administration. The method in brief:
as §1

For assay [7], the system named is Mus musculus. Briefly: In vivo antitumor activity was measured in mice (P388 leukemia) at dose 10 mg/kg after intraperitoneal administration. The method in brief:
as §1

In assay [8] the test system is Mus musculus. Briefly: In vivo antitumor activity was measured in mice (P388 leukemia) at dose 20 mg/kg after intraperitoneal administration. An outline of the steps:
as §1

The subject of assay [9] is Mus musculus. Nature of the assay: In vivo antitumor activity was measured in mice (P388 leukemia) at dose 0.6 mg/kg after intraperitoneal administration. The method in brief: as §1
In assay [10] the test system is Mus musculus. Briefly: IIn vivo %T/C was measured in mice (P388 leukemia) at dose 10 mg/kg after intraperitoneal administration. The method in brief:
as §1

Assay [11] concerns Mus musculus. Nature of the assay: In vivo antitumor activity was measured in mice (P388 leukemia) at dose 1.3 mg/kg after intraperitoneal administration. The method in brief: as §1
Assay [12] relates to Mus musculus. Nature of the assay: In vivo antitumor activity was measured in mice (P388 leukemia) at dose 0.3 mg/kg after intraperitoneal administration. An outline of the steps:
as §1

The test system of assay [13] is Mus musculus. Briefly: In vivo antitumor activity was measured in mice (P388 leukemia) at dose 0.5 mg/kg after intraperitoneal administration. An outline of the steps:
as §1

Assay [14] relates to Mus musculus. Nature of the assay: In vivo antitumor activity was measured in mice (P388 leukemia) at dose 1 mg/kg after intraperitoneal administration. The method in brief: as §1
In assay [15] the test system is Mus musculus. Briefly: In vivo antitumor activity was measured in mice (P388 leukemia)at dose 200 mg/kg after intraperitoneal administration. The method in brief:
(§2)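 Groups of six CDF1 mice inoculated ip with 10⁶ P388 leukemia cells; ip drug treatment begun 24 h after inoculation, listed dose given once a day for 1 and 5 days. Endpoint: median survival time of treated group divided by that of tumor controls ×100 (% T/C).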

For assay [16], the system named is Mus musculus. Briefly: In vivo antitumor activity was measured in mice (P388 leukemia)at dose 100 mg/kg after intraperitoneal administration. The method in brief: as §2

Regarding `CC(C)c1ccc(C(c2ccccc2)c2ccccc2)c(O)c(=O)c1`, the T/C (as a rule, the ratio of treated to control) in the assay on Mus musculus [1] turned out to be 119%. For the same compound, in the assay on KB, the ID50 amounted to 4200 nM and the IC50 is 1.4 µg/mL (≈ 4.24 µM).
`CCOC(c1ccc(OC)cc1)c1ccc(C(C)C)cc(=O)c1O` (stereo not given): the T/C in the assay with Mus musculus [2] was 140%; in the assay on Mus musculus [3], 128%. In addition, the ID50 in the assay with KB was 1500 nM. Moreover, the IC50 in the assay with KB was determined as 0.5 µg/mL (≈ 1.52 µM).
For `CCOC(c1ccc(Cl)cc1)c1ccc(C(C)C)cc(=O)c1O` (stereo not given), the T/C in the assay with Mus musculus [1] worked out at 99%; with Mus musculus [2], 0%; in the assay with Mus musculus [3], 109%. This compound came in with an ID50 in the assay with KB of 900 nM. For the same compound, in the assay on KB, the IC50 turned out to be 0.3 µg/mL (≈ 0.901 µM).
For the compound `CCOC(/C=C/c1ccccc1)c1ccc(C(C)C)cc(=O)c1O` (stereo not given), the T/C with Mus musculus [1] is reported as 112%; in the assay on Mus musculus [2] it was 0%; in the assay on Mus musculus [3] it was 100%.
Regarding `COc1cc(C(C)C)ccc(C2OCCc3ccccc32)c1=O` (stereo not given), the T/C in the assay with Mus musculus [1] came to 92%; in the assay with Mus musculus [2] it was 98%; in the assay with Mus musculus [3] it was 94%. The compound also registered an ID50 in the assay on KB of 93000 nM. Moreover, the IC50 in the assay with KB was determined as 29 µg/mL (≈ 93.4 µM).
In the case of `COc1cc(C(C)C)cccc1=O`, the figures for the T/C with Mus musculus [1], in the assay on Mus musculus [4] and in the assay on Mus musculus [3] were 108%, 106% and 0%, respectively. The compound also had an ID50 in the assay on KB of 278000 nM. Besides, in the assay on KB, the IC50 was determined as 49.5 µg/mL (≈ 278 µM).
Take `Cc1ccc(C(c2ccc(C(C)C)cc(=O)c2O)c2ccc(C(C)C)cc(=O)c2O)cc1`: in the assay with KB, the ID50 amounted to 3400 nM and the IC50 is 1.5 µg/mL (≈ 3.48 µM). The T/C in the assay with Mus musculus [5] was 147%.
For the compound `COc1ccc(C(c2ccc(C(C)C)cc(=O)c2O)c2ccc(C(C)C)cc(=O)c2O)cc1OC`, the T/C in the assay on Mus musculus [6] came to 137%; with Mus musculus [7], 158%; in the assay on Mus musculus [5], 156%. The same compound gave an ID50 in the assay with KB of 600 nM. The IC50 in the assay with KB was 0.3 µg/mL (≈ 0.629 µM).
Compound `CCOC(c1ccccc1)c1ccc(C(C)C)cc(=O)c1O` (stereo not given) gave a T/C with Mus musculus [1] of 102%. The T/C in the assay with Mus musculus [2] is given as 0%. In addition, in the assay on KB, the ID50 was 1000 nM and the IC50 was 0.3 µg/mL (≈ 1.01 µM).
Regarding `COc1c(C2OCCc3ccccc32)ccc(C(C)C)cc1=O` (stereo not given), the values for the T/C in the assay on Mus musculus [1], in the assay with Mus musculus [2] and in the assay with Mus musculus [3] were 93%, 98% and 88%, respectively. Also, in the assay on KB, the ID50 stood at 58000 nM. Further, the IC50 in the assay on KB was 18 µg/mL (≈ 58 µM).
Consider `CC(C)c1ccc(C(c2ccc(Cl)cc2)c2ccc(C(C)C)cc(=O)c2O)c(O)c(=O)c1`, for which, in the assay on KB, the ID50 is 4400 nM and the IC50 came to 2 µg/mL (≈ 4.43 µM). For the same compound, the T/C in the assay with Mus musculus [5] amounted to 141%.
As for `Cc1ccccc1C(c1ccc(C(C)C)cc(=O)c1O)c1ccc(C(C)C)cc(=O)c1O`, the results for the T/C in the assay with Mus musculus [6], in the assay with Mus musculus [8] and in the assay on Mus musculus [5] were 137%, 158% and 156%, respectively.
Take `O=c1ccccc(C2OCCc3ccccc32)c1O` (stereo not given): the T/C is recorded as 104% with Mus musculus [1], 0% in the assay on Mus musculus [2] and 96% in the assay with Mus musculus [3]. In the assay with KB, this compound came in with an ID50 of 1600 nM. Further, the IC50 with KB was determined as 0.5 µg/mL (≈ 1.97 µM).
The compound `COc1ccc(C(c2ccc(C(C)C)cc(=O)c2O)c2ccc(C(C)C)cc(=O)c2O)cc1` showed a T/C with Mus musculus [6] of 134%. In the assay with KB, the ID50 was 1100 nM and the IC50 was 0.5 µg/mL (≈ 1.12 µM). In the assay on Mus musculus [9], this compound showed a T/C of 127%.
In the case of `COc1ccc(C(c2cc(C(C)C)ccc(=O)c2O)c2cc(C(C)C)ccc(=O)c2O)cc1`, in the assay with KB, the ID50 came to 600 nM and the IC50 is 0.3 µg/mL (≈ 0.672 µM). This compound displayed a T/C in the assay with Mus musculus [5] of 156%.
Consider `CC(C)c1ccc(Cc2ccccc2)c(O)c(=O)c1`, for which the T/C with Mus musculus [1] stood at 94%. Also, the T/C in the assay on Mus musculus [2] was determined as 88%. Further, in the assay with KB, the ID50 is 2000 nM and the IC50 came out at 0.5 µg/mL (≈ 1.97 µM).
Regarding `COc1cccc(C(c2ccc(C(C)C)cc(=O)c2O)c2ccc(C(C)C)cc(=O)c2O)c1`, the T/C in the assay on Mus musculus [6] was found to be 142%; with Mus musculus [7] it was 134%; with Mus musculus [5], 134%. The compound also showed an ID50 in the assay on KB of 2400 nM. Moreover, in the assay on KB, the IC50 is 1.1 µg/mL (≈ 2.46 µM).
As for `COc1ccccc1C(c1ccc(C(C)C)cc(=O)c1O)c1ccc(C(C)C)cc(=O)c1O`, the T/C in the assay with Mus musculus [8] is reported as 0%; in the assay on Mus musculus [10], 162%; with Mus musculus [5] it was 151%.
On to `C/C=C/C(OCC)c1ccc(C(C)C)cc(=O)c1O` (stereo not given), for which the results for the T/C in the assay with Mus musculus [1], with Mus musculus [2] and with Mus musculus [3] were 101%, 115% and 116%, respectively. This compound gave an ID50 in the assay with KB of 4500 nM. Moreover, in the assay on KB, the IC50 turned out to be 1.2 µg/mL (≈ 4.57 µM).
Take `CCOC(c1ccc(C)cc1)c1ccc(C(C)C)cc(=O)c1O` (stereo not given): the T/C in the assay with Mus musculus [1] came to 105%. In the assay with KB, the ID50 came to 9900 nM and the IC50 came to 6.2 µg/mL (≈ 19.8 µM). Further, the T/C in the assay with Mus musculus [3] is 105%.
`CCOC(c1ccc(N(C)C)cc1)c1ccc(C(C)C)cc(=O)c1O` (stereo not given): the T/C worked out at 0% with Mus musculus [2] and 128% with Mus musculus [3]. Further, the ID50 with KB worked out at 1700 nM. The IC50 in the assay on KB is 0.6 µg/mL (≈ 1.76 µM).
In the assay on Mus musculus [7], `CC(C)c1ccc(C(c2ccc(N(C)C)cc2)c2ccc(C(C)C)cc(=O)c2O)c(O)c(=O)c1` had a T/C of 177%. For the same compound, in the assay on KB, the ID50 turned out to be 1500 nM and the IC50 was 0.7 µg/mL (≈ 1.52 µM). Besides, in the assay with Mus musculus [5], the T/C was 173%.
For the compound `CC(C)c1ccc(C2OCCc3ccccc32)c(O)c(=O)c1` (stereo not given), the T/C in the assay with Mus musculus [1] is 127%; in the assay on Mus musculus [2], 108%; in the assay with Mus musculus [4] it was 128%; in the assay on Mus musculus [3] it was 126%. Further, the ID50 in the assay with KB was 1700 nM. For the same compound, the IC50 with KB is 0.5 µg/mL (≈ 1.69 µM).
In turn, `CC(C)c1ccc(C(c2ccccc2)c2ccc(C(C)C)cc(=O)c2O)c(O)c(=O)c1` showed a T/C in the assay with Mus musculus [11] of 132%. In the assay with Mus musculus [6], this compound gave a T/C of 150%. Further, in the assay on KB, the ID50 turned out to be 700 nM and the IC50 is 0.3 µg/mL (≈ 0.72 µM).
On to `COc1cc2c(c(OC)c1OC)-c1ccc(OC)c(=O)cc1[C@@H](NC(C)=O)CC2` [COLCHICINE], for which the figures for the T/C with Mus musculus [12], in the assay with Mus musculus [13] and in the assay on Mus musculus [14] were 142%, 160% and 166%, respectively. This compound came in with an ID50 in the assay with KB of 6000 nM. Besides, the IC50 in the assay on KB was 2.2 µg/mL (≈ 5.51 µM).
Turning to `CC(C)c1cccc(=O)c(O)c1` [HINOKITIOL], the T/C came out at 62% in the assay with Mus musculus [15], 100% in the assay on Mus musculus [16], 0% with Mus musculus [2] and 103% in the assay on Mus musculus [4]. This compound displayed an ID50 in the assay with KB of 3600 nM. In addition, in the assay on KB, the IC50 is 0.5 µg/mL (≈ 3.04 µM).
